Measurements collected from several papers.
Lines come from different studies, so protocols differ.
Target: Mitogen-activated protein kinase kinase kinase kinase 2 (MAP4K2, Homo sapiens, UniProt Q12851)
Sequence (Q12851 1-820, as in one of the studies): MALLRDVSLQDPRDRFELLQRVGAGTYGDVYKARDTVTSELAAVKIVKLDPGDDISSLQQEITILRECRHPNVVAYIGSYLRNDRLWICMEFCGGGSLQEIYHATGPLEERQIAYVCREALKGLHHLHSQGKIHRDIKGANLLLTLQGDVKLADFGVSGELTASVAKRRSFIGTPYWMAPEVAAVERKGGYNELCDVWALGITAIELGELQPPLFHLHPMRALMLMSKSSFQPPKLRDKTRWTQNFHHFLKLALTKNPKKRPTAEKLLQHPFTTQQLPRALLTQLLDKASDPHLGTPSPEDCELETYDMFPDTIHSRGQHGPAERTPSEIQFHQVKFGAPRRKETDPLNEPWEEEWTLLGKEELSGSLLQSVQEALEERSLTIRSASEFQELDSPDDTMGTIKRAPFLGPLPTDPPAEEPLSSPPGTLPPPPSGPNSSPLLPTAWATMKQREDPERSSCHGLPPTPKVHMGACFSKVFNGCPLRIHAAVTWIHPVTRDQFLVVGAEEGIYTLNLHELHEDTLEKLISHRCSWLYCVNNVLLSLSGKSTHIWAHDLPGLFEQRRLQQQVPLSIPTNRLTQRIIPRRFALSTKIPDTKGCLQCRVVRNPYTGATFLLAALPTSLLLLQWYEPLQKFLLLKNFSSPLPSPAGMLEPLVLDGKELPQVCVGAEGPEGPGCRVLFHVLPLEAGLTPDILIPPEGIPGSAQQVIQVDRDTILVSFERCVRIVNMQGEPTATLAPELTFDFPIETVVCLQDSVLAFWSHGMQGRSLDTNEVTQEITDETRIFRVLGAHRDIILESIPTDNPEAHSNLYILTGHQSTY

O=c1[nH]c2ccccc2n1C1CCN(Cc2ccc(-c3[nH]c4cc5ncnc5cc4nc3-c3ccccc3)cc2)CC1 — remaining signal (cell-free assay; 0.5 µM): 105%
Cn1cncc1[C@@](O)(COc1ccc(C#N)cc1-c1ccc(OC(F)(F)F)cc1)c1ccc(C#N)cc1 — remaining binding (cell-free assay, competition with immobilised ligand; 1 µM): 100%
COc1cc(Nc2ncc(F)c(Nc3ccc4c(n3)NC(=O)C(C)(C)O4)n2)cc(OC)c1OC — inhibition (binding, competition with immobilised ligand; 10 µM): 85%
Nc1ncc(-c2nc(N3CCOCC3)nc(N3CCOCC3)n2)c(C(F)F)n1 — remaining binding (binding, competition with immobilised ligand; 10 µM): 78%
N#CC1(c2ccccn2)CCN(Cc2cc(C(=O)O)c(=O)n3ccccc23)CC1 — remaining binding (cell-free assay, competition with immobilised ligand; 1 µM): 81%
CC(C)(C)c1cc(C=C(C#N)C#N)cc(Br)c1O — remaining activity (enzyme activity, inhibitor; 0.5 µM): 113%
Cc1nn(C)cc1-c1nc2c(N3CCN(Cc4ccc(Cl)cc4)CC3)c(Cl)cnc2[nH]1 — remaining binding (binding, competition with immobilised ligand; 1 µM): 85%
Cn1cc(-c2cc(F)cc(N3CCn4c(cc5c4CCCC5)C3=O)c2CO)cc(Nc2ccc(N3CCN(C4COC4)CC3)cn2)c1=O — inhibition (enzyme activity, inhibitor; 0.1 µM): 2%
COc1ncccc1-c1cnn2ccc(N3CCN(C(=O)OC(C)C)CC3)nc12 — remaining binding (binding, competition with immobilised ligand; 1 µM): 65%
